High-throughput results deposited in PubChem by The Scripps Research Institute Molecular Screening Center.
MC4R barr agon = agonists of human melanocortin 4 receptor (MC4R) beta-arrestin. U2OS MC4R beta-arrestin complementation, luminescence; percent of melanotan II response, DMSO zero. actives 0.98% (n = 360,000). AID 540308. activation, % at 8.9 µM;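 active = activation above a per-plate cutoff, the mean activation of sample wells on that plate plus 3 SD, cut at about 8% in these data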
MC4R antag cAMP = blocks human MC4R cAMP signaling. actives 0.48% (n = 360,000). MC4R-expressing cells, MTII-stimulated cAMP, LANCE TR-FRET. AID 540295. inhibition, % at 6.5 µM;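 active = inhibition above its plate's cutoff, the mean of tested wells on that plate plus 3 SD, cut at about 29% in these data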;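 note: 0% = Melanotan II alone and 100% = Melanotan II plus saturating MCL0020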
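Material: U2OS-MC4R stable cell line | Reagent: Melanotan II challenge after compound preincubation | Doses: One concentration, 6.5 µM nominal | Incubation: 30-min compound preincubation, 1-h Melanotan II challenge, 1-h detection, room temperature | Signal: TR-FRET cAMP assay | Replicates: One well per compound, no replicates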
TLR4-MyD88 BLA = blocks binding of human TLR4 to MyD88; O00206+Q99836; HeLa CL3-4 TLR4/MyD88 BLA complementation, FRET ratio; inhibition, % at 8.4 µM; actives 0.18% (n = 200,000); AID 861; in the data active = inhibition above about 25%;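 note: 0% = vehicle and 100% = reference inhibitor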
TLR9-MyD88 block = blocks human TLR9 binding to MyD88. Q9NR96+Q99836. CHO BLA complementation TLR9-MyD88, CCF4 FRET ratio. inhibition, % at 4.98 µM. actives 0.21% (n = 340,000);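 active = inhibition above the mean over all tested compounds plus 3 SD, cut at about 21% in these data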;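 note: 0% = DMSO only wells and 100% = clavulanate BLA inhibitor control wells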
NOD2 RIPK2 PPI = NOD2-RIPK2 protein interaction inhibition; actives 0.38% (n = 360,000); CHO BLA complementation NOD2-RIPK2, CCF4 ratio; O43353; inhibition, % at 4.98 µM; AID 624267; in the data active = inhibition above about 21%;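 note: 0% = vehicle only and 100% = reference blocker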
MC4R barr conf = human MC4R beta-arrestin agonism confirmation; shares compounds with MC4R barr agon; U2OS MC4R beta-arrestin recruitment, luminescence; scaled DMSO 0%, Melanotan II 100%; activation, % at 8.9 µM; actives 31% (n = 2,400);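 active = mean activation across replicates above the hit cutoff set in the earlier primary screen, cut at about 8% in these data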
MOR-DOR barr ag = counter-screen for MC4R agonists: agonists of mu-delta opioid heterodimer; shares compounds with MC4R barr agon; U2OS PathHunter beta-arrestin, beta-gal luminescence; percent of deltorphin B response, DMSO zero; activation, % at 9.2 µM; actives 5.8% (n = 2,400); AID 602194;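 active = mean activation across replicates exceeds the hit threshold derived in the earlier primary screen, cut at about 18% in these data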;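 note: 100% = deltorphin B at 0.9 µM final and 0% = DMSO alone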
Target sequence (P35372 whole entry, looked up): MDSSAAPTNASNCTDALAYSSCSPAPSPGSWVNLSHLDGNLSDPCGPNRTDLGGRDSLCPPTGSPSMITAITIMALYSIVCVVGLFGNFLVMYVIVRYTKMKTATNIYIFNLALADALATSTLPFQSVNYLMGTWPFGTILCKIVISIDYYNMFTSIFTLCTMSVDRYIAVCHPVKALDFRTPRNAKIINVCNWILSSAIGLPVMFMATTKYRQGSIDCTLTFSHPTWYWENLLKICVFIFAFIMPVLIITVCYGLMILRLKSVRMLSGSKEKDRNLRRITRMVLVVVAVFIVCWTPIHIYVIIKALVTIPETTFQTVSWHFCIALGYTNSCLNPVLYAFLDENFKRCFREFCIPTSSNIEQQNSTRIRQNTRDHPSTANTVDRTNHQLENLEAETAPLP
Target sequence (P41143 whole entry, looked up): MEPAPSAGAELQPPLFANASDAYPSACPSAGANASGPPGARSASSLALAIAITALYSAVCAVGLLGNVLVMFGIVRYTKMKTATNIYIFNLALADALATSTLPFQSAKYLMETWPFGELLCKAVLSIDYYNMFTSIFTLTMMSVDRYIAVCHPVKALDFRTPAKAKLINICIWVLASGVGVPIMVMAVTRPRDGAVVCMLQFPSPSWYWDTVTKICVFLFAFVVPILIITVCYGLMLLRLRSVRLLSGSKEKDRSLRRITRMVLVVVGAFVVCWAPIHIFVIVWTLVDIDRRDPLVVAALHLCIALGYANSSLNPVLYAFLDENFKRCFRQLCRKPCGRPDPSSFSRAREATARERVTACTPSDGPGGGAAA
An asterisk follows results filed as active; . = no result given. A selection: hits, their analogues and other compounds. The true share with any hit is near 1.8%.

SMILES	MC4R barr agon	MC4R antag cAMP	TLR4-MyD88 BLA	TLR9-MyD88 block	NOD2 RIPK2 PPI	MC4R barr conf	MOR-DOR barr ag
CC1(Oc2ccc(Cl)cc2)CCN(Cc2ccc(-c3ccccn3)cc2)C1 (centres undefined)	13*	3	.	.	-8	7	8
O=C(COc1ccc(Cl)cc1Cl)Nc1noc2ccccc12	11*	5	0	0	-8	2	5
O=C(Nc1ccc(OCc2ccccc2)cc1)c1ccccc1	1	1	-2	4	-4	.	.
Cc1ccc(-n2c(O)c(/C=N/NC(=O)C3COc4ccccc4O3)c3ccccc3c2=O)cc1 (centres undefined)	3	6	9	15	11	.	.
Cc1ccsc1C(=O)Nc1ccc(OCc2ccccc2)cc1	9.7*	15	.	2	-1	0	3
CSc1ccc(CN2CCc3c([nH]c4ccccc34)C2)cc1	11*	1	.	-16	3	3	8
Cc1cc(-c2nc(C)c(-c3nnc(SCC(=O)Nc4cc(Cl)cc(Cl)c4)n3C)s2)no1	-3	3	.	-6	4	.	.
CCOc1ccccc1C1NC(=O)NC(C)=C1C(=O)OC1CCCCC1 (centres undefined)	2	7	0	4	-5	.	.
CCCCn1c2nc3ccccc3nc2c2c(=N)oc(C)nc21	0	2	.	2	-5	.	.
COc1ccc2oc(-c3ccc(C)c(NC(=O)c4ccc(N5CCOCC5)c([N+](=O)[O-])c4)c3)nc2c1	11*	1	8	6	0	4	4
O=C(NC(c1ccccc1)c1ccc2ccccc2n1)C1CCN(CCOc2ccc(Cl)cc2Cl)CC1 (centres undefined)	39*	13	.	.	5	18*	7
NNC(=O)c1ccc(OCC2CC(c3ccc(Cl)cc3)=NO2)cc1 (centres undefined)	12*	10	.	-6	-6	0	5
Cc1csc(=O)n1CC(=O)OCC(=O)NCc1ccc(Cl)cc1Cl	0	10	.	-2	1	.	.
Cc1ccccc1N1CCN(S(=O)(=O)c2nnc(NC(=O)CC(C)C)s2)CC1	13*	-1	.	1	9	1	6
O=C(NCCc1ccccc1)c1noc2c1CCc1ccccc1-2	13*	6	2	-1	-4	1	4
CC(C)C[C@H]1CNC(=O)C(=O)N1C[C@@H]1CCCN1C[C@H](Cc1ccccc1)N1C[C@H](Cc2ccccc2)N(CC2CCCCC2)C(=O)C1=O	.	.	.	.	-1	.	.
c1ccc(Cc2nnc(-c3ccccc3)o2)cc1	15*	4	-20	4	0	25*	19*
N#Cc1ccccc1OCC(=O)Nc1c(C(=O)C2CC2)oc2ccccc12	22*	0	-3	8	0	8.9*	7
N#C/C(=C\c1ccc(Sc2ccccc2)o1)c1nc2ccccc2[nH]1	12*	-3	16	11	14	6	8
COc1ccc(OCc2nn3c(-c4cccc(OC)c4)nnc3s2)cc1	11*	7	3	-12	7	4	3
COc1ccc(CCN2C(=O)C(Oc3ccccc3)C2c2ccc3c(c2)OCO3)cc1 (centres undefined)	18*	7	-15	-7	0	0	3
CC1(C(=O)Nc2cccc(Oc3ccccc3)c2)CCN1C1Cc2ccccc2C1 (centres undefined)	-1	5	.	.	8	.	.
C=CCOc1ccc(/C=N/NC(=O)CN2CCCCC2)cc1OC	0	6	.	-9	-2	.	.
O=C(Nc1ccc(Cl)cc1)OCc1cc(-c2ccccc2Cl)on1	11*	4	10	-9	1	8.6*	5
CCCCNS(=O)(=O)c1ccc(NC(=O)C2c3ccccc3Oc3ccccc32)cc1	13*	3	-7	4	10	13*	6
SMILES	MC4R barr agon	MC4R antag cAMP	TLR4-MyD88 BLA	TLR9-MyD88 block	NOD2 RIPK2 PPI	MC4R barr conf	MOR-DOR barr ag
O=C(NCc1cc(C(F)(F)F)ccc1Cl)c1cccc2c1C(=O)c1ccc(N3CCCCC3)cc1S2(=O)=O	-1	2	.	2	-3	.	.
COc1ccc(N2CCN(CC(=O)Nc3nnc(-c4ccccc4)s3)CC2)cc1	11*	3	10	-4	3	1	4
CCOc1ccc(OCC)c(NC(=O)c2nnn(CC(=O)Nc3cc(C)cc(C)c3)c2N)c1	42*	0	.	-3	2	18*	9
C=CCNC(=O)NC(=O)CSc1nc2cc([N+](=O)[O-])ccc2n1-c1cccc(C(F)(F)F)c1	11*	7	5	7	-7	3	6
COc1cccc(/C=N/Nc2ccc([N+](=O)[O-])cn2)c1O	23*	-3	.	12	5	15*	5
COc1cc(/C=C2\S/C(=N/S(=O)(=O)c3ccc(C)cc3)NC2=O)c([N+](=O)[O-])cc1OC	1	-9	-3	-1	-8	.	.
CC(=O)c1ccc(Cc2ccc(C(C)=O)s2)s1	11*	0	.	-8	-11	12*	2
CN(C)C(CNC(=O)c1ccc(NS(=O)(=O)c2cccc([N+](=O)[O-])c2)cc1)c1ccco1 (centres undefined)	-3	5	.	13	-10	.	.
O=C(/C=C/c1cccs1)c1ccc([N+](=O)[O-])cc1	11*	6	.	3	-1	1	7
O=C(Cn1c(=O)n(CC2CCCO2)c(=O)c2ccccc21)c1ccc(Cl)c(Cl)c1 (centres undefined)	11*	6	-7	9	-5	-1	3
Nc1nonc1-c1nc2ccccc2n1Cc1ccc(Cl)cc1	11*	-6	16	5	-2	-1	5
Cc1noc(C)c1C(=O)N1CCC1(C)C(=O)NS(=O)(=O)c1ccccc1C(F)(F)F (centres undefined)	-1	-6	.	.	-8	.	.
COc1cccc(-c2cnc3c(NC=O)cc(-c4ccoc4)cn23)c1	44*	-2	.	.	0	34*	0
CN(Cc1ccccc1)C(=O)c1cccc(NC(=O)C2CCCN(C(=O)OC(C)(C)C)C2)c1 (centres undefined)	-1	18	.	-7	-2	.	.
Cc1nn(-c2cccc(Cl)c2)c(Cl)c1/C=N/NC(=O)c1cccs1	25*	0	-5	-10	-3	3	9
COc1ccc(N=CC2=C(O)c3ccccc3C2=O)c(OC)c1	12*	-7	-1	-9	-14	0	6
CCOC(=O)c1[nH]c2cc(OC)c(OC)cc2c1NC(=O)c1ccc2c(c1)OCO2	26*	-19	-5	-7	1	2	3
Cc1cc(C)c(S(=O)(=O)NCC2CCC(C(=O)NCc3ccccn3)CC2)c(C)c1 (centres undefined)	-1	4	-3	-1	12	.	.
Cc1nc(NC(=O)c2ccc(OCC(C)C)cc2)sc1Cc1ccc2c(c1)OCO2	-3	10	1	-17	-5	.	.
c1ccc(CNc2ncnc3scc(-c4cccs4)c23)nc1	2	1	9	-6	-16	.	.
O=C(/C=C/c1cn(-c2ccccc2)nc1-c1ccccc1)Nc1ccc(C(=O)O)cc1	2	16	7	-3	4	.	.
